# Results reported in ChEMBL document CHEMBL3779892, “Increasing the binding affinity of VEGFR-2 inhibitors by extending their hydrophobic interaction with the active site: Design, synthesis and biological evaluation of 1-substituted-4-(4-methoxybenzyl)phthalazine derivatives” (Eur J Med Chem, 2016).
# How the values were obtained:
# [1] = Growth inhibition of human BT549 cells at 10 uM after 48 hrs by sulforhodamine B assay; format: functional; conditions: BT-549, 48 h, read-out: GI
# How it was run: (§1)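 Run at NCI on the 60-line panel. Cells grown in RPMI 1640 with 5% FBS and 2 mM L-glutamine, plated at 5000–40,000 cells/well by doubling time, and held 24 h at 37 °C before dosing. Drug (DMSO stock) given at a single final 10 µM in triplicate wells for 48 h. Adherent cells fixed with cold TCA (10% final), suspension cells with 16% TCA. SRB stain read at 515 nm. Percent growth from Tz, C and Ti.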
# MDA-MB-468 = experiment: Growth inhibition of human MDA-MB-468 cells at 10 uM after 48 hrs by sulforhodamine B assay; format: functional; conditions: MDA-MB-468, 48 h, read-out: GI; how it was run: as §1
# serum albumin = serum albumin (Bos taurus, UniProt P02769); experiment: Binding affinity to bovine serum albumin at pH 7.4 at 25 degC by equilibrium dialysis method; format: ADME; conditions: cattle, read-out: PB (converted)
# CCRF-CEM = experiment: Growth inhibition of human CCRF-CEM cells at 10 uM after 48 hrs by sulforhodamine B assay; format: functional; conditions: read-out: GI; how it was run: as §1
# [2] = Growth inhibition of human MOLT4 cells at 10 uM after 48 hrs by sulforhodamine B assay; format: functional; conditions: MOLT-4, 48 h, read-out: GI; how it was run: as §1
# A549 = experiment: Growth inhibition of human A549 cells at 10 uM after 48 hrs by sulforhodamine B assay; format: functional; conditions: A549, 48 h, read-out: GI; how it was run: as §1
# [3] = Growth inhibition of human HOP62 cells at 10 uM after 48 hrs by sulforhodamine B assay; format: functional; conditions: HOP-62, 48 h, read-out: GI; how it was run: as §1
# NCI-H226 = experiment: Growth inhibition of human NCI-H226 cells at 10 uM after 48 hrs by sulforhodamine B assay; format: functional; conditions: NCI-H226, 48 h, read-out: GI; how it was run: as §1
# NCI-H460 = experiment: Growth inhibition of human NCI-H460 cells at 10 uM after 48 hrs by sulforhodamine B assay; format: functional; conditions: NCI-H460, 48 h, read-out: GI; how it was run: as §1
# NCI-H522 = experiment: Growth inhibition of human NCI-H522 cells at 10 uM after 48 hrs by sulforhodamine B assay; format: functional; conditions: NCI-H522, 48 h, read-out: GI; how it was run: as §1
# [4] = Growth inhibition of human HCT15 cells at 10 uM after 48 hrs by sulforhodamine B assay; format: functional; conditions: HCT-15, 48 h, read-out: GI; how it was run: as §1
# KM12 = experiment: Growth inhibition of human KM12 cells at 10 uM after 48 hrs by sulforhodamine B assay; format: functional; conditions: KM12, 48 h, read-out: GI; how it was run: as §1
# [5] = Growth inhibition of human SW620 cells at 10 uM after 48 hrs by sulforhodamine B assay; format: functional; conditions: SW-620, 48 h, read-out: GI
# How it was run: (§2)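 NCI-60 panel, adherent cells grown in RPMI 1640 with 5% FBS and 2 mM L-glutamine, plated at 5000–40,000 cells/well and preincubated 24 h at 37 °C, 5% CO2. 10 µM final compound from DMSO stock, triplicate wells, 48 h. Fixed with cold TCA (10% final, 60 min, 4 °C) and stained with 0.4% SRB. Absorbance read at 515 nm; growth calculated against time-zero and control wells.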
# [6] = Growth inhibition of human LOXIMVI cells at 10 uM after 48 hrs by sulforhodamine B assay; format: functional; conditions: LOX IMVI, read-out: GI; how it was run: as §1
# Malme-3M = experiment: Growth inhibition of human MALME-3M cells at 10 uM after 48 hrs by sulforhodamine B assay; format: functional; conditions: read-out: GI; how it was run: as §1
# M14 = experiment: Growth inhibition of human M14 cells at 10 uM after 48 hrs by sulforhodamine B assay; format: functional; conditions: M14, 48 h, read-out: GI; how it was run: as §1
# [7] = Growth inhibition of human UACC62 cells at 10 uM after 48 hrs by sulforhodamine B assay; format: functional; conditions: UACC-62, 48 h, read-out: GI; how it was run: as §2
# [8] = Growth inhibition of human OVCAR3 cells at 10 uM after 48 hrs by sulforhodamine B assay; format: functional; conditions: OVCAR-3, 48 h, read-out: GI; how it was run: as §1
# 786-0 = experiment: Growth inhibition of human 786-0 cells at 10 uM after 48 hrs by sulforhodamine B assay; format: functional; conditions: 786-0, 48 h, read-out: GI; how it was run: as §1
# ACHN = experiment: Growth inhibition of human ACHN cells at 10 uM after 48 hrs by sulforhodamine B assay; format: functional; conditions: read-out: GI; how it was run: as §1
# [9] = Growth inhibition of human TK10 cells at 10 uM after 48 hrs by sulforhodamine B assay; format: functional; conditions: TK-10, 48 h, read-out: GI; how it was run: as §2
# [10] = Growth inhibition of human UO31 cells at 10 uM after 48 hrs by sulforhodamine B assay; format: functional; conditions: UO-31, 48 h, read-out: GI; how it was run: as §2
# [11] = Growth inhibition of human PC3 cells at 10 uM after 48 hrs by sulforhodamine B assay; format: functional; conditions: PC-3, 48 h, read-out: GI; how it was run: as §1
# [12] = Growth inhibition of human Hs 578T cells at 10 uM after 48 hrs by sulforhodamine B assay; format: functional; conditions: read-out: GI; how it was run: as §1
# serum albumin, sequence (P02769 whole entry): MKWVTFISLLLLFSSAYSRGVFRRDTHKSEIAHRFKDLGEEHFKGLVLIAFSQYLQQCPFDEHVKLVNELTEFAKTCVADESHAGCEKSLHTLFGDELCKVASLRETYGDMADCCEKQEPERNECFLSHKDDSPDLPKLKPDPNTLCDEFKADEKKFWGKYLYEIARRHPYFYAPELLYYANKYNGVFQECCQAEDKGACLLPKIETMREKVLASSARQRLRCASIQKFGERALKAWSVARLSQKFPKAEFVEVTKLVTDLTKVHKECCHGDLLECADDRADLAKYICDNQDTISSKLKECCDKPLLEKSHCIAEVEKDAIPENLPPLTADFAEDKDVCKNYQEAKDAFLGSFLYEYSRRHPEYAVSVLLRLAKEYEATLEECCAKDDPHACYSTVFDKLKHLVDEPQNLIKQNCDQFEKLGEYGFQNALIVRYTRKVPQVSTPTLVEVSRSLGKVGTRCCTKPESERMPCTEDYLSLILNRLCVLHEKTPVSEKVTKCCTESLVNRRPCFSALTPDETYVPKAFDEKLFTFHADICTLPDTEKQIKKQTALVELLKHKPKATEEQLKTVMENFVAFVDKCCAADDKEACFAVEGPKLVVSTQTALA
structure (smiles),measurement,setting,value
COc1ccc(Cc2nnc(Nc3ccc(NC(=O)Nc4ccc(OC)cc4)cc3)c3ccccc23)cc1,inhibition of growth at 10 µM,[1],31%
same,inhibition of growth at 10 µM,MDA-MB-468,< 30%
same,fraction unbound,serum albumin,0.921
same,inhibition of growth at 10 µM,CCRF-CEM,40%
same,inhibition of growth at 10 µM,[2],47%
same,inhibition of growth at 10 µM,A549,< 30%
same,inhibition of growth at 10 µM,[3],33%
same,inhibition of growth at 10 µM,NCI-H226,< 30%
same,inhibition of growth at 10 µM,NCI-H460,< 30%
same,inhibition of growth at 10 µM,NCI-H522,36%
same,inhibition of growth at 10 µM,[4],39%
same,inhibition of growth at 10 µM,KM12,39%
same,inhibition of growth at 10 µM,[5],< 30%
same,inhibition of growth at 10 µM,[6],< 30%
same,inhibition of growth at 10 µM,Malme-3M,31%
same,inhibition of growth at 10 µM,M14,< 30%
same,inhibition of growth at 10 µM,[7],< 30%
same,inhibition of growth at 10 µM,[8],< 30%
same,inhibition of growth at 10 µM,786-0,63%
same,inhibition of growth at 10 µM,ACHN,32%
same,inhibition of growth at 10 µM,[9],< 30%
same,inhibition of growth at 10 µM,[10],< 30%
same,inhibition of growth at 10 µM,[11],30%
same,inhibition of growth at 10 µM,[12],96%
